Data reported in ChEMBL document CHEMBL1132160, “Structure-antiviral activity relationship in the series of pyrimidine and purine N-[2-(2-phosphonomethoxy)ethyl] nucleotide analogues. 1. Derivatives substituted at the carbon atoms of the base” (J Med Chem, 1999).
≈ marks a conversion by molar mass, not a printed value.

What was measured:
Cytomegalovirus [1] = experiment: Inhibitory activity against cytomegalovirus (CMV) AD 169 strain; type: functional, organism-based; settings: Human betaherpesvirus 5
Method in brief: (§1)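 HEL cell cultures, grown to confluence, received 100 CCID50 of virus. After 1 h adsorption, the inoculum was removed and the cultures were incubated with serial concentrations of compound (400, 200, 100, ... μg/mL).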

Human alphaherpesvirus 1 [2] = experiment: Inhibitory activity against herpes simplex virus type 1 (HSV-1) KOS strain; type: functional, organism-based
Method in brief: (§2)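 Confluent E6SM cell cultures were inoculated with 100 CCID50 of virus and allowed 1 h for adsorption. Residual virus was then removed, and the cells were incubated with test compound at 400, 200, 100, ... μg/mL. Viral cytopathicity was scored once it reached completion in untreated infected controls.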

Human alphaherpesvirus 2 [3] = experiment: Inhibitory activity against herpes simplex virus type 2 (HSV-2) G strain; type: functional, organism-based; method in brief: as §2
Human alphaherpesvirus 2 [4] = experiment: Inhibitory activity against herpes simplex virus type 2 (HSV-2) Lyons strain; type: functional, organism-based; method in brief: as §2
Human alphaherpesvirus 1 [5] = experiment: Inhibition of herpes simplex virus type 1 (HSV-1) F strain; type: functional, organism-based; method in brief: as §2
[6] = test system: Human immunodeficiency virus 1; experiment: Inhibitory activity of compound against human immunodeficiency virus type 1 (HIV-1) induced cytopathogenicity in MT-4 cells; type: functional, organism-based; settings: Human immunodeficiency virus 1, MT4
Method in brief: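 Human MT-4 cells (~4 × 10⁵ cells/mL) were infected with 100 CCID50 of HIV-1 (IIIB)/mL and seeded into wells containing compound dilutions. After 5 days at 37 °C, viable cells were counted by trypan blue exclusion in a blood cell counting chamber.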

[7] = Inhibitory activity against herpes simplex virus type 2 (HSV-2) 196 strain; type: functional; method in brief: as §2
Cytomegalovirus [8] = experiment: Inhibitory activity against cytomegalovirus (CMV) Davis strain; type: functional, organism-based; settings: Human betaherpesvirus 5; method in brief: as §1
Human alphaherpesvirus 1 [9] = experiment: Inhibitory activity against herpes simplex virus type 1 (HSV-1) McIntyre strain; type: functional, organism-based; method in brief: as §2
[10] = Inhibitory activity against murine sarcoma virus induced transformation of murine C3H/3T3 embryo fibroblasts; type: functional, Mus musculus
Method in brief: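 Murine C3H/3T3 embryo fibroblasts were seeded at 5 × 10⁵ cells/mL. After 24 h they were infected with 80 focus-forming units of MSV for 90–120 min at 37 °C. The medium was then replaced with fresh medium containing various compound concentrations, and transformation was examined microscopically after 6 days.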

Vaccinia virus = experiment: Inhibitory activity against vaccinia virus (VV); type: functional, organism-based; settings: Orthopoxvirus vaccinia
Method in brief: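 Confluent E6SM cell cultures were inoculated with 100 CCID50 of virus and left for 1 h adsorption, then residual virus was removed. Cultures were incubated with test compound at serial concentrations (400, 200, 100, ... μg/mL). Virus-induced cytopathicity was scored once it reached completion in untreated infected control cultures.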

[11] = test system: Human immunodeficiency virus 2; experiment: Inhibition of human immunodeficiency virus type 2 (HIV-2) induced cytopathogenicity in CEM cells; type: functional, organism-based; settings: Human immunodeficiency virus 2, CCRF-CEM
HEL = experiment: Compound was evaluated for inhibitory activity against varicella zoster virus thymidine kinase (VZV TK-) 07/1 strain; NA=not active; type: functional, cell-based, Homo sapiens
[12] = test system: Human immunodeficiency virus 1; experiment: Inhibition of human immunodeficiency virus type 1 (HIV-1) induced cytopathogenicity in CEM cells; type: functional, organism-based; settings: Human immunodeficiency virus 1, CCRF-CEM
Method in brief: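 CEM cells (~3 × 10⁵ cells/mL) were infected with 100 CCID50 of HIV-1 (IIIB)/mL and plated with dilutions of compound. After 4 days at 37 °C, giant cell formation was assessed microscopically.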

[13] = test system: Human immunodeficiency virus 2; experiment: Inhibitory activity against human immunodeficiency virus type 2 (HIV-2) induced cytopathogenicity in MT-4 cells; type: functional, organism-based; settings: Human immunodeficiency virus 2, MT4
E6SM = experiment: Inhibitory activity against herpes simplex virus type 2 (HSV-2) Lyons strain.; type: functional, cell-based, Homo sapiens; method in brief: as §2
Human alphaherpesvirus 1 [14] = experiment: Inhibitory activity against herpes simplex virus type 1 (HSV-1) KOS strain.; type: functional, organism-based; method in brief: as §2
Human alphaherpesvirus 1 [15] = experiment: Inhibitory activity against herpes simplex virus type 1 thymidine kinase (HSV-1 TK-) VMW 1837 strain.
Human alphaherpesvirus 1 [16] = experiment: Inhibitory activity against herpes simplex virus type 1 (HSV-1) F strain; type: functional, organism-based; method in brief: as §2
Human alphaherpesvirus 2 [17] = experiment: Inhibitory activity against herpes simplex virus type 2 (HSV-2) 196 strain.; type: functional, organism-based; method in brief: as §2
Human alphaherpesvirus 1 [18] = experiment: Iactivity against herpes simplex virus type 1 (HSV-1) McIntyre strain.; type: functional, organism-based; method in brief: as §2
Human alphaherpesvirus 2 [19] = experiment: Inhibitory activity against herpes simplex virus type 2 (HSV-2) G strain.; type: functional, organism-based; method in brief: as §2

SMILES | EC50 (Cytomegalovirus [1]) [µg/mL] | EC50 (Human alphaherpesvirus 1 [2]) [µg/mL] | EC50 (Human alphaherpesvirus 2 [3]) [µg/mL] | EC50 (Human alphaherpesvirus 2 [4]) [µg/mL] | EC50 (Human alphaherpesvirus 1 [5]) [µg/mL] | EC50 [6] [µg/mL] | EC50 [7] [µg/mL] | EC50 (Cytomegalovirus [8]) [µg/mL] | EC50 (Human alphaherpesvirus 1 [9]) [µg/mL] | EC50 [10] [µg/mL] | EC50 (Vaccinia virus) [µg/mL] | EC50 [11] [µg/mL] | EC50 [12] [µg/mL] | EC50 [13] [µg/mL] | further results
CCOP(=O)(O)COCCn1cnc2c(O)nc(N)nc21 | 0.15 (≈ 0.473 µM) | 2 (≈ 6.3 µM) | 0.7 (≈ 2.21 µM) | 2 (≈ 6.3 µM) | 2 (≈ 6.3 µM) | 2.6 (≈ 8.2 µM) | 2 (≈ 6.3 µM) | 0.15 (≈ 0.473 µM) | 2 (≈ 6.3 µM) | 0.24 (≈ 0.757 µM) | 20 (≈ 63 µM) |  |  |  | 
Nc1nc(O)c2c(ncn2CCOCP(=O)(O)O)n1 | > 50 | 300 (≈ 1040 µM) | 300 (≈ 1040 µM) | > 400 | 200 (≈ 692 µM) |  | 200 (≈ 692 µM) | > 50 | 150 (≈ 519 µM) | 96 (≈ 332 µM) | > 400 | > 100 | > 100 |  | EC50 (HEL): Not Active
CC(C)OP(=O)(COCCn1cnc2nc(N)nc(O)c21)OC(C)C | > 50 | > 200 | > 200 | > 200 | > 200 |  | > 200 | > 50 | > 200 | > 200 | > 200 | > 100 | > 100 |  | EC50 (HEL): Not Active
Nc1cc2c(ncn2CCOCP(=O)(O)O)c(O)n1 | 2 (≈ 6.94 µM) | 4.5 (≈ 15.6 µM) | 12 (≈ 41.6 µM) | 7 (≈ 24.3 µM) | 7 (≈ 24.3 µM) | > 20 | 7 (≈ 24.3 µM) | 1.5 (≈ 5.2 µM) | 4 (≈ 13.9 µM) | 2.9 (≈ 10.1 µM) | 150 (≈ 520 µM) |  |  | > 20 | 
Nc1cc2c(ncn2CCOCP(=O)(O)O)c(N)n1 | > 50 | 150 (≈ 522 µM) | 70 (≈ 244 µM) | 70 (≈ 244 µM) | 70 (≈ 244 µM) | 51 (≈ 178 µM) | 100 (≈ 348 µM) | > 50 | 100 (≈ 348 µM) | 144 (≈ 501 µM) | 150 (≈ 522 µM) | 16 (≈ 55.7 µM) | 30 (≈ 104 µM) | 78.5 (≈ 273 µM) | 
Nc1ccn(CCOCP(=O)(O)O)c(=O)c1 | 100 (≈ 403 µM) |  |  |  |  | > 100 |  | > 100 |  | > 100 | > 40 |  |  | > 100 | EC50 (E6SM): Not Active; EC50 (Human alphaherpesvirus 1 [14]): Not Active; EC50 (Human alphaherpesvirus 1 [15]): Not Active; EC50 (Human alphaherpesvirus 1 [16]): Not Active; EC50 (Human alphaherpesvirus 2 [17]): Not Active; EC50 (Human alphaherpesvirus 1 [18]): Not Active; EC50 (Human alphaherpesvirus 2 [19]): Not Active
Nc1nc(=O)ccn1CCOCP(=O)(O)O | > 100 | > 400 |  |  |  | > 100 |  | > 100 |  | > 100 |  |  |  | > 100 | EC50 (E6SM): Not Active; EC50 (Human alphaherpesvirus 1 [15]): Not Active; EC50 (Human alphaherpesvirus 1 [16]): Not Active; EC50 (Human alphaherpesvirus 2 [17]): Not Active; EC50 (Human alphaherpesvirus 1 [18]): Not Active; EC50 (Human alphaherpesvirus 2 [19]): Not Active
Nc1nc(S)c2c(ncn2CCOCP(=O)(O)O)n1 | > 50 | > 100 | > 100 |  |  | > 100 |  | > 50 |  | 31 (≈ 102 µM) | > 100 | > 100 | > 100 | > 100 | 
Nc1nc2c(ncn2CCOCP(=O)(O)O)c(=O)[nH]1 [GS-438] |  |  |  |  |  | > 0.2 |  |  |  | 0.0006 (≈ 0.00207 µM) |  | 0.03 (≈ 0.104 µM) |  | > 0.2 | 
Nc1nc(N)c2ncn(CCOCP(=O)(O)O)c2n1 [PMEDAP] | 10 (≈ 34.7 µM) | 2 (≈ 6.94 µM) | 0.2 (≈ 0.694 µM) | 0.07 (≈ 0.243 µM) | 2 (≈ 6.94 µM) | 2.67 (≈ 9.26 µM) | 0.07 (≈ 0.243 µM) | 10 (≈ 34.7 µM) | 2 (≈ 6.94 µM) | 0.6 (≈ 2.08 µM) | 20 (≈ 69.4 µM) |  |  |  | 
